Source: ChEMBL document CHEMBL4219079, “Design, synthesis, and evaluation of the antiproliferative activity of hydantoin-derived antiandrogen-genistein conjugates” (Bioorg Med Chem, 2018)
Active and inactive are the calls of the source. The rule behind the calls is not given here.

Legend:
[1] = system: DU-145; experiment: Antiproliferative activity against human DU145 cells after 72 hrs by MTS assay; type: functional, cell-based
Outline: (§1)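 Seeded at 4,500 cells per well and exposed to compound in triplicate for 72 h. LNCaP were cultured in phenol-red-free RPMI-1640 and DU145 in EMEM, each with 10% FBS and penicillin/streptomycin, at 37 °C under 5% CO2. Viability was read by MTS. IC50 came from dose-response curve fitting. For combination lines, genistein was given together with enzalutamide.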

[2] = system: LNCaP; experiment: Antiproliferative activity against human LNCAP cells after 72 hrs by MTS assay; type: functional, cell-based; outline: as §1
[3] = system: LNCaP; experiment: Cell cycle arrest in human LNCAP cells assessed as accumulation at less G1 phase at 40 uM after 24 hrs by propidium iodide staining based flow cytometry (reference value: 1.5%); type: functional
[4] = system: LNCaP; experiment: Cell cycle arrest in human LNCAP cells assessed as accumulation at S phase at 40 uM after 24 hrs by propidium iodide staining based flow cytometry (reference value: 37.5%); type: functional
[5] = system: LNCaP; experiment: Cell cycle arrest in human LNCAP cells assessed as accumulation at G1 phase at 40 uM after 24 hrs by propidium iodide staining based flow cytometry (reference value: 52.4%); type: functional
[6] = system: LNCaP; experiment: Cell cycle arrest in human LNCAP cells assessed as accumulation at G2 phase at 40 uM after 24 hrs by propidium iodide staining based flow cytometry (reference value: 9.83%); type: functional
[7] = system: LNCaP; experiment: Cell cycle arrest in human LNCAP cells assessed as accumulation at greater G2 phase at 40 uM after 24 hrs by propidium iodide staining based flow cytometry (reference value: -0.37%); type: functional
[8] = system: CWR22R; experiment: Antiproliferative activity against human 22Rv1 cells harboring truncated AR up to 25 uM after 72 hrs by MTS assay; type: functional, cell-based
Outline: (§2)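 PC3, C4-2 and 22Rv1 prostate cancer cells treated in serum-fed medium with a range of doses, up to 50 μM. Growth read at 72 h post-treatment by MTS assay as percent of control. Data are averages of two independent experiments, each done in duplicate.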

[9] = system: CWR22R; experiment: Antiproliferative activity against human 22Rv1 cells harboring truncated AR at 1.25 uM after 72 hrs by MTS assay relative to control; type: functional; outline: as §2
[10] = system: LNCaP; experiment: Downregulation of AR protein level in human LNCAP cells at 1.25 to 2.5 uM after 24 hrs in presence of proteasome inhibitor bortezomib by Western blot method; type: functional, cell-based
Outline: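 LNCaP seeded at 10^6 cells/dish and pretreated with bortezomib at 20 nM or 40 nM for 2 h. Cells were then exposed to compound for 24 h. AR protein was assessed by immunoblot after Bradford-normalized SDS-PAGE (100 V, 2 h) and nitrocellulose transfer, with actin as loading control.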

[11] = system: LNCaP; experiment: Cell cycle arrest in human LNCAP cells assessed as accumulation at G2 phase at 5 uM after 24 hrs by propidium iodide staining based flow cytometry (reference value: 9.83%); type: functional
[12] = system: LNCaP; experiment: Downregulation of AR protein level in human LNCAP cells after 24 hrs by Western blot method; type: functional, cell-based
Outline: (§3)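 LNCaP seeded at 10^6 cells/dish 24 h before a 24 h compound treatment, with DMSO as control. Lysates were made in CelLyticM with protease inhibitors and quantified by Bradford. Equal protein was run on SDS-PAGE at 100 V for 2 h, transferred to nitrocellulose, and probed for AR, with actin as loading control.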

[13] = system: LNCaP; experiment: Cell cycle arrest in human LNCAP cells assessed as accumulation at less G1 phase at 5 uM after 24 hrs by propidium iodide staining based flow cytometry (reference value: 1.5%); type: functional
[14] = system: LNCaP; experiment: Cell cycle arrest in human LNCAP cells assessed as accumulation at S phase at 5 uM after 24 hrs by propidium iodide staining based flow cytometry (reference value: 37.5%); type: functional
[15] = system: LNCaP; experiment: Cell cycle arrest in human LNCAP cells assessed as accumulation at G1 phase at 5 uM after 24 hrs by propidium iodide staining based flow cytometry (reference value: 52.4%); type: functional
[16] = system: LNCaP; experiment: Cell cycle arrest in human LNCAP cells assessed as accumulation at less G1 phase at 2.5 uM after 24 hrs by propidium iodide staining based flow cytometry (reference value: 1.5%); type: functional
[17] = system: LNCaP; experiment: Cell cycle arrest in human LNCAP cells assessed as accumulation at greater G2 phase at 5 uM after 24 hrs by propidium iodide staining based flow cytometry (reference value: -0.37%); type: functional
[18] = system: PC-3; experiment: Antiproliferative activity against human AR negative PC3 cells at 2.5 uM after 72 hrs by MTS assay relative to control; type: functional; outline: as §2
[19] = system: LNCaP; experiment: Cell cycle arrest in human LNCAP cells assessed as accumulation at greater G2 phase at 2.5 uM after 24 hrs by propidium iodide staining based flow cytometry (reference value: -0.37%); type: functional
[20] = system: LNCaP; experiment: Cell cycle arrest in human LNCAP cells assessed as accumulation at G1 phase at 2.5 uM after 24 hrs by propidium iodide staining based flow cytometry (reference value: 52.4%); type: functional
[21] = system: LNCaP C4-2; experiment: Antiproliferative activity against human AR positive C4-2 cells at 1.25 uM after 72 hrs by MTS assay relative to control; type: functional; outline: as §2
[22] = system: LNCaP; experiment: Cell cycle arrest in human LNCAP cells assessed as accumulation at G2 phase at 2.5 uM after 24 hrs by propidium iodide staining based flow cytometry (reference value: 9.83%); type: functional
[23] = system: LNCaP; experiment: Cell cycle arrest in human LNCAP cells assessed as accumulation at S phase at 2.5 uM after 24 hrs by propidium iodide staining based flow cytometry (reference value: 37.5%); type: functional
[24] = system: DU-145; experiment: Antiproliferative activity against human DU145 cells assessed as cell survival up to 100 uM after 72 hrs by MTS assay relative to control; type: functional
Outline: (§4)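 LNCaP (phenol-red free RPMI-1640) or DU145 (EMEM), each with 10% FBS and penicillin/streptomycin, at 37 °C in 5% CO2. Cells seeded at 4,500 per well and exposed to compound in triplicate for 72 h. Viability read by MTS. Curves are the average of triplicate experiments, with IC50 taken from curve fitting.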

[25] = system: LNCaP; experiment: Antiproliferative activity against human LNCAP cells assessed as cell survival up to 100 uM after 72 hrs by MTS assay relative to control; type: functional; outline: as §4
[26] = system: LNCaP; experiment: Cell cycle arrest in human LNCAP cells assessed as accumulation at G2 phase at 25 uM after 24 hrs by propidium iodide staining based flow cytometry (reference value: 9.83%); type: functional
[27] = organism: Homo sapiens; experiment: Inhibition of HDAC6/HSP90 in human LNCAP cells assessed as downregulation of AR protein level at 2.5 uM after 24 hrs by Western blot method; type: cell-based; outline: as §3
[28] = system: LNCaP C4-2; experiment: Antiproliferative activity against human AR positive C4-2 cells at 50 uM after 72 hrs by MTS assay relative to control; type: functional; outline: as §2
[29] = system: LNCaP; experiment: Antiproliferative activity against human LNCAP cells; type: functional, cell-based
[30] = system: LNCaP; experiment: Cell cycle arrest in human LNCAP cells assessed as accumulation at G1 phase at 25 uM after 24 hrs by propidium iodide staining based flow cytometry (reference value: 52.4%); type: functional
[31] = system: LNCaP; experiment: Cell cycle arrest in human LNCAP cells assessed as accumulation at less G1 phase at 25 uM after 24 hrs by propidium iodide staining based flow cytometry (reference value: 1.5%); type: functional
[32] = system: LNCaP; experiment: Antiproliferative activity against human LNCAP cells assessed as cell survival at 100 uM after 72 hrs in presence of enzalutamide by MTS assay relative to control; type: functional; conditions: read-out: Survival; outline: as §4
[33] = system: CWR22R; experiment: Antiproliferative activity against human 22Rv1 cells harboring truncated AR at 50 uM after 72 hrs by MTS assay relative to control; type: functional; outline: as §2
[34] = system: DU-145; experiment: Antiproliferative activity against human DU145 cells after 72 hrs in presence of enzalutamide by MTS assay; type: functional, cell-based; outline: as §1
[35] = system: LNCaP; experiment: Cell cycle arrest in human LNCAP cells assessed as accumulation at S phase at 25 uM after 24 hrs by propidium iodide staining based flow cytometry (reference value: 37.5%); type: functional
[36] = system: LNCaP; experiment: Cell cycle arrest in human LNCAP cells assessed as accumulation at greater G2 phase at 25 uM after 24 hrs by propidium iodide staining based flow cytometry (reference value: -0.37%); type: functional
[37] = system: LNCaP; experiment: Antiproliferative activity against human LNCAP cells after 72 hrs in presence of enzalutamide by MTS assay; type: functional, cell-based; outline: as §1
[38] = system: PC-3; experiment: Antiproliferative activity against human AR negative PC3 cells at 50 uM after 72 hrs by MTS assay relative to control; type: functional; outline: as §2

## CC1(C)C(=O)N(c2ccc(C#N)c(C(F)(F)F)c2)C(=S)N1c1ccc(-c2cn(CCOc3cc(O)c4c(=O)c(-c5ccc(O)cc5)coc4c3)nn2)cc1
[1]
  Activity: inactive
[2]
  Activity: inactive

## CC1(C)C(=O)N(c2ccc(C#N)c(C(F)(F)F)c2)C(=S)N1Cc1ccc(-c2cn(CCOCCOCCOCCOCCOCCOCCOCCOc3cc(O)c4c(=O)c(-c5ccc(O)cc5)coc4c3)nn2)cc1
[1]
  Activity: inactive
[2]
  Activity: inactive

## CC1(C)C(=O)N(c2ccc(C#N)c(C(F)(F)F)c2)C(=O)N1CCCCc1cn(CCOc2cc(O)c3c(=O)c(-c4ccc(O)cc4)coc3c2)nn1
[1]
  Activity: inactive
[2]
  Activity: inactive

## CC1(C)C(=O)N(c2ccc(C#N)c(C(F)(F)F)c2)C(=S)N1Cc1ccc(-c2cn(CCOc3cc(O)c4c(=O)c(-c5ccc(O)cc5)coc4c3)nn2)cc1
[1]
  Activity: inactive
[2]
  Activity: inactive

## CC1(C)C(=O)N(c2ccc(C#N)c(C(F)(F)F)c2)C(=S)N1c1ccc(-c2cn(CCOCCOCCOCCOCCOCCOCCOCCOc3cc(O)c4c(=O)c(-c5ccc(O)cc5)coc4c3)nn2)cc1
[1]
  Activity: inactive
[2]
  Activity: inactive

## C#CCCCCN1C(=O)N(c2ccc(C#N)c(C(F)(F)F)c2)C(=O)C1(C)C
[3]
  Activity: -0.44%
[4]
  Activity: 54.2%
[5]
  Activity: 33.1%
[6]
  Activity: 13.4%
[7]
  Activity: -0.21%

## CNC(=O)c1ccc(N2C(=S)N(c3ccc(C#N)c(C(F)(F)F)c3)C(=O)C2(C)C)cc1F
[8]
  Activity: Active

## CC1(C)C(=O)N(c2ccc(C#N)c(C(F)(F)F)c2)C(=O)N1CCCCc1cn(CCOCCOCCOCCOCCOCCOCCOCCOc2cc(O)c3c(=O)c(-c4ccc(O)cc4)coc3c2)nn1
[9]
  Activity: 15 - 20%
[10]
  Activity: Active
[11]
  Activity: 11.3%
[1]; DU-145, 72 h
  IC50: 3.4 µM
[12]
  Activity: Dose-dependent effect
[13]
  Activity: -0.92%
[14]
  Activity: 50.8%
[15]
  Activity: 39.2%
[16]
  Activity: -0.094%
[17]
  Activity: -0.63%
[18]
  Activity: 5 - 10%
[2]
  IC50: 1.4 µM
[19]
  Activity: 0.55%
[20]
  Activity: 34%
[21]
  Activity: 50%
[22]
  Activity: 10.6%
[23]
  Activity: 54.7%
[24]
  Survival: <40%
[25]
  Survival: <40%

## O=c1c(-c2ccc(O)cc2)coc2cc(O)cc(O)c12 [GENISTEIN]
[26]
  Activity: 9.34%
[27]
  inhibition: Active
[28]
  Activity: 40%
[29]
  IC50: 10 to 40 µM
[30]
  Activity: 37.1%
[31]
  Activity: -0.34%
[32]
  viability at 100 µM: 40%
[33]
  Activity: 40%
[34]
  Activity: Dose-dependent effect
[35]
  Activity: 52.5%
[2]
  IC50: 24 µM
[36]
  Activity: 0.21%
[37]
  IC50: 31.7 µM
[38]
  Activity: 40%
